According to ChEMBL document CHEMBL4715779, “In vivo effective dibenzo[b,d]furan-1-yl-thiazoles as novel PDE-4 inhibitors” (Bioorg Med Chem, 2016):
Blank lines part the entries; values can stand above or below the compound they belong to.

Experiments:
Rattus norvegicus [1] = experiment: Antiinflammatory activity in Sprague-Dawley rat model of LPS-induced COPD and asthma assessed as reduction in total cell count in BALF at 0.1 mg/kg, po administered 30 mins before LPS stimulation and measured after 6 hrs relative to control; assay type: functional; settings: time 6.5 hrs
[2] = Genotoxicity in Salmonella typhimurium TA100 in presence of rat liver S9 fraction at 0.039 to 5 mg by Ames test; assay type: toxicity, subcellular, Salmonella enterica subsp. enterica serovar Typhimurium; settings: dose 0.039-5 mg
How it was run: (§1)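 Ames reverse mutation test in S. typhimurium TA98 and TA100 with rat liver S9 activation, doses 0.039–5 mg/plate (eight levels); mutagenicity and cytotoxicity scored.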

[3] = Oral bioavailability in Wistar rat at 10 mg/kg; assay type: ADME, organism-based; settings: in vivo
[4] = Inhibition of PDE-4 in human PBMC assessed as LPS-induced TNFalpha production incubated for 15 mins followed by LPS stimulation and measured after 18 hrs by ELISA relative to control
How it was run: (§2)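 PBMC isolated from healthy volunteers' blood in cell preparation tubes, suspended in RPMI; 0.5 million cells/well pre-incubated with compound 15 min at 37 °C, then stimulated with E. coli LPS (B4) 1 µg/mL for 18 h at 37 °C, 5% CO2; medium TNF-α measured by ELISA.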

Mus musculus [5] = experiment: Antiinflammatory activity in Swiss albino mouse model of LPS-induced sepsis assessed as reduction in TNFalpha production at 0.3 mg/kg, po administered 30 mins before LPS stimulation and measured after 90 min by ELISA relative to control; assay type: functional; settings: 2 h, time 120 min
How it was run: (§3)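 Female Swiss albino mice fasted 20 h with water, dosed orally in 0.5% Tween 80/0.25% CMC sodium; vehicle-only controls. 500 µg E. coli LPS (B4) in PBS i.p. 30 min later; retro-orbital bleed 90 min post-LPS, blood held overnight at 4 °C, serum TNF-α by mouse ELISA; % inhibition.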

PBMC [6] = experiment: Inhibition of PDE-4 in human PBMC assessed as LPS-induced TNFalpha production at 100 nM incubated for 15 mins followed by LPS stimulation and measured after 18 hrs by ELISA relative to control; settings: time 1095.0 min; how it was run: as §2
Rattus norvegicus [7] = experiment: Antiinflammatory activity in Sprague-Dawley rat model of LPS-induced COPD and asthma assessed as reduction in total cell count in BALF at 1 mg/kg, po administered 30 mins before LPS stimulation and measured after 6 hrs relative to control; assay type: functional; settings: time 6.5 hrs
[8] = AUClast in Wistar rat at 5 mg/kg, iv; assay type: ADME, organism-based; set-up: dose 5 mg/kg; settings: in vivo
Rattus norvegicus [9] = experiment: Antiinflammatory activity in Sprague-Dawley rat model of LPS-induced COPD and asthma assessed as reduction in total cell count in BALF at 10 mg/kg, po administered 30 mins before LPS stimulation and measured after 6 hrs relative to control; assay type: functional; settings: time 6.5 hrs
[10] = Half life in Wistar rat at 5 mg/kg, iv; assay type: ADME, organism-based; settings: in vivo
[11] = Half life in Wistar rat at 10 mg/kg, po; assay type: ADME, organism-based; settings: in vivo
[12] = Tmax in Wistar rat at 10 mg/kg, po; assay type: ADME, organism-based; settings: in vivo
[13] = Genotoxicity in Salmonella typhimurium TA98 in presence of rat liver S9 fraction at 0.039 to 5 mg by Ames test; assay type: toxicity, subcellular, Salmonella enterica subsp. enterica serovar Typhimurium; settings: dose 0.039-5 mg; how it was run: as §1
Rattus norvegicus [14] = experiment: Antiinflammatory activity in Sprague-Dawley rat model of LPS-induced COPD and asthma assessed as reduction in total cell count in BALF at 3 mg/kg, po administered 30 mins before LPS stimulation and measured after 6 hrs relative to control; assay type: functional; settings: time 6.5 hrs
Rattus norvegicus [15] = experiment: Antiinflammatory activity in Wistar rat model of LPS-induced uveitis assessed as reduction in infiltrating cells in aqueous humor at 3 mg/kg, po administered 24 hrs after LPS stimulation and measured after 1 hr by hemocytometry relative to control; assay type: functional
[16] = Clearance in Wistar rat at 5 mg/kg, iv; assay type: ADME, organism-based; settings: in vivo
[17] = molecular target: T1, 3',5'-cyclic-AMP phosphodiesterase 4B (Homo sapiens, UniProt Q07343); experiment: Inhibition of human PDE4B using [3H]cAMP as substrate incubated for 5 mins followed by substrate addition and measured after 10 mins by scintillation proximity assay
How it was run: (§4)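 Purified human PDE-4B2 in 50 mM Tris pH 7.4, 8.3 mM Mg2+, 1% DMSO final, enzyme converting 10–20% of substrate; 5 min pre-incubation at 37 °C, then 0.5 µM cAMP with ~50,000 cpm [3H]-cAMP for 10 min; stopped with yttrium silicate SPA beads containing 18 mM ZnSO4, read after >30 min settling. Background = no enzyme; IC50 from 8–10-point 4-parameter fit.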

[18] = Volume of distribution in Wistar rat at 5 mg/kg, iv; assay type: ADME, organism-based; settings: in vivo
[19] = Cmax in Wistar rat at 10 mg/kg, po; assay type: ADME, organism-based; set-up: route oral, dose 10 mg/kg; settings: in vivo
Rattus norvegicus [20] = experiment: Antiinflammatory activity in Sprague-Dawley rat model of LPS-induced COPD and asthma assessed as reduction in neutrophil influx in BALF at 10 mg/kg, po administered 30 mins before LPS stimulation and measured after 6 hrs relative to control; assay type: functional; settings: time 6.5 hrs
PBMC [21] = experiment: Inhibition of PDE-4 in human PBMC assessed as LPS-induced TNFalpha production at 1000 nM incubated for 15 mins followed by LPS stimulation and measured after 18 hrs by ELISA relative to control; settings: time 1095.0 min; how it was run: as §2
Mus musculus [22] = experiment: Antiinflammatory activity in Swiss albino mouse model of LPS-induced sepsis assessed as reduction in TNFalpha production at 1 mg/kg, po administered 30 mins before LPS stimulation and measured after 90 min by ELISA relative to control; assay type: functional; settings: 2 h, time 120 min; how it was run: as §3
Rattus norvegicus [23] = experiment: Antiinflammatory activity in Wistar rat model of LPS-induced uveitis assessed as reduction in infiltrating cells in aqueous humor at 1 mg/kg, po administered 24 hrs after LPS stimulation and measured after 1 hr by hemocytometry relative to control; assay type: functional
[24] = Initial concentration in Wistar rat at 5 mg/kg, iv; assay type: ADME, organism-based; settings: in vivo
Rattus norvegicus [25] = experiment: Antiinflammatory activity in Sprague-Dawley rat model of LPS-induced COPD and asthma assessed as reduction in total cell count in BALF at 0.3 mg/kg, po administered 30 mins before LPS stimulation and measured after 6 hrs relative to control; assay type: functional; settings: time 6.5 hrs
Rattus norvegicus [26] = experiment: Antiinflammatory activity in Sprague-Dawley rat model of LPS-induced COPD and asthma assessed as reduction in total cell count in BALF at 30 mg/kg, po administered 30 mins before LPS stimulation and measured after 6 hrs relative to control; assay type: functional; settings: time 6.5 hrs
[27] = molecular target: T1, 3',5'-cyclic-AMP phosphodiesterase 4B; experiment: Inhibition of human PDE4B using [3H]cAMP as substrate at 100 nM incubated for 5 mins followed by substrate addition and measured after 10 mins by scintillation proximity assay relative to control; settings: time 15.0 min; how it was run: as §4
Rattus norvegicus [28] = experiment: Antiinflammatory activity in Wistar rat model of LPS-induced uveitis assessed as reduction in infiltrating cells in aqueous humor at 0.1 mg/kg, po administered 24 hrs after LPS stimulation and measured after 1 hr by hemocytometry relative to control; assay type: functional
Rattus norvegicus [29] = experiment: Antiinflammatory activity in Wistar rat model of LPS-induced uveitis assessed as reduction in infiltrating cells in aqueous humor at 0.5 mg/kg, po administered 24 hrs after LPS stimulation and measured after 1 hr by hemocytometry relative to control; assay type: functional
[30] = AUClast in Wistar rat at 10 mg/kg, po; assay type: ADME, organism-based; set-up: dose 10 mg/kg; settings: in vivo
Mus musculus [31] = experiment: Antiinflammatory activity in Swiss albino mouse model of LPS-induced sepsis assessed as reduction in TNFalpha production at 3 mg/kg, po administered 30 mins before LPS stimulation and measured after 90 min by ELISA relative to control; assay type: functional; settings: 2 h, time 120 min; how it was run: as §3
Rattus norvegicus [32] = experiment: Antiinflammatory activity in Wistar rat model of LPS-induced uveitis assessed as reduction in infiltrating cells in aqueous humor at 10 ug/10ul/eye administered 24 hrs after LPS stimulation and measured after 1 hr by hemocytometry relative to control; assay type: functional; settings: dose 10 µg

T1 sequence (Q07343 whole entry): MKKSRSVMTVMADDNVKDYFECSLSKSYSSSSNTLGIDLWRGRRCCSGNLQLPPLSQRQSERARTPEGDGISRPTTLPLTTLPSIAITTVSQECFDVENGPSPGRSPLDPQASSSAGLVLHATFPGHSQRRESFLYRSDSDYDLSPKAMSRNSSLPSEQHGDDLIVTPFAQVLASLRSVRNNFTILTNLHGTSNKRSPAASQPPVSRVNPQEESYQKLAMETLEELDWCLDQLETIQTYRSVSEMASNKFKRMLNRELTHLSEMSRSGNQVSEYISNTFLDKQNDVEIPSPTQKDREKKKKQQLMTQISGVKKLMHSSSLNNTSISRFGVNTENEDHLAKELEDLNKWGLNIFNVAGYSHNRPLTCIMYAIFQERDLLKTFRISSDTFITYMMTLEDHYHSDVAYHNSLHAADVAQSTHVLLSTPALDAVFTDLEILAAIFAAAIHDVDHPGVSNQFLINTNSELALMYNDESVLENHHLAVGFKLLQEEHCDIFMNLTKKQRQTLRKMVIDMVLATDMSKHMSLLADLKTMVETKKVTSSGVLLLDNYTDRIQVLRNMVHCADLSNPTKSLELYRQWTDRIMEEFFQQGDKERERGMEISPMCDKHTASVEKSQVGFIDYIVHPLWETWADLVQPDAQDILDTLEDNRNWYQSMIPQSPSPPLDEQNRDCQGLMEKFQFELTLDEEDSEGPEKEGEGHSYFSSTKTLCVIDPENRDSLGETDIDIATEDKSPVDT

bioavailability [3]: 42% | IC50 [4]: 31 nM | AUC(0-t) [8]: 13700 ng·h/mL | half-life [10]: 1.9 h | half-life [11]: 5 h | Tmax [12]: 4.8 h | clearance [16]: 6.67 mL/min/kg | IC50 [17]: 63.5 nM | Vd [18]: 1 L/kg | Cmax [19]: 1400 ng/mL | C0 [24]: 4000 ng/mL | inhibition [27]: 65.3% | AUC(0-t) [30]: 11500 ng·h/mL
SMILES: O=C(NC1CCC(O)CC1)c1csc(-c2ccc(OC(F)F)c3oc4ccccc4c23)n1 (configuration not stated)
inhibition in vivo at 0.1 mg/kg (Rattus norvegicus [1]): 52.8% | Activity [2]: Non-Toxic | inhibition in vivo at 0.3 mg/kg (Mus musculus [5]): 16.4% | inhibition (PBMC [6]): 77.7% | inhibition in vivo at 1 mg/kg (Rattus norvegicus [7]): 60.7% | inhibition in vivo at 10 mg/kg (Rattus norvegicus [9]): 75.2% | Activity [13]: Non-Toxic | inhibition in vivo at 3 mg/kg (Rattus norvegicus [14]): 70.9% | inhibition in vivo at 3 mg/kg (Rattus norvegicus [15]): 96.9% | inhibition in vivo at 10 mg/kg (Rattus norvegicus [20]): 58% | inhibition (PBMC [21]): 93.8% | inhibition in vivo at 1 mg/kg (Mus musculus [22]): 34.2% | inhibition in vivo at 1 mg/kg (Rattus norvegicus [23]): 90.3% | inhibition in vivo at 0.3 mg/kg (Rattus norvegicus [25]): 34.6% | inhibition in vivo at 30 mg/kg (Rattus norvegicus [26]): 78.7% | inhibition in vivo at 0.1 mg/kg (Rattus norvegicus [28]): 43.6% | inhibition in vivo at 0.5 mg/kg (Rattus norvegicus [29]): 54.4% | inhibition in vivo at 3 mg/kg (Mus musculus [31]): 82.2%

SMILES: C[C@@H]1C[C@H]2[C@@H]3CCC4=CC(=O)C=C[C@]4(C)[C@@]3(F)[C@@H](O)C[C@]2(C)[C@@]1(O)C(=O)CO [DEXAMETHASONE]
inhibition (INH) (Rattus norvegicus [32]): 79.1%
